Most compounds without a hit are left out; they make up all but 3.4% or so of the library.
Runt-CBFb FRET: inhibitors of RUNX1 Runt–CBFb binding, primary screen, biochemical, FRET, Cerulean-Runt, Venus-CBFb, uHTS. 0.46% of 220,000 active. Runt-related transcription factor 1 (Homo sapiens) + Core-binding factor subunit beta …. inhibition, % at 20 µM. AID 1496, 2009. Cerulean-Runt/Venus-CBFb FRET ratio 530/480, 1 h;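 active = inhibition over about 50% at 20 µM in the single-dose screen, limit read from the data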;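 note: 0% = DMSO wells and 100% = excess unlabeled CBFb competitor control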
Target sequence (Q01196 whole entry, looked up): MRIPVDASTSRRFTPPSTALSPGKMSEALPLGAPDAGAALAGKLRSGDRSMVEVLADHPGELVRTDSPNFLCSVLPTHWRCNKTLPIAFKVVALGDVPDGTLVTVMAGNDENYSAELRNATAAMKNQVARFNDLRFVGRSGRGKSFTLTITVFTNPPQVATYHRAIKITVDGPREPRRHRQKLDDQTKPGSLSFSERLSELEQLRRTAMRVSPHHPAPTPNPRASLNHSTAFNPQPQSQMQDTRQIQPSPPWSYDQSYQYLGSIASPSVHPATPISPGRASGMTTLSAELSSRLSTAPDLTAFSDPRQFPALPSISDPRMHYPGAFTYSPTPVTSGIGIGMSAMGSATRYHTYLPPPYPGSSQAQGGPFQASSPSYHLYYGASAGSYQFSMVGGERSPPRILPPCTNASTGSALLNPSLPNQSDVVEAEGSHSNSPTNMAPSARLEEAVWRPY
Target sequence (Q13951 whole entry, looked up): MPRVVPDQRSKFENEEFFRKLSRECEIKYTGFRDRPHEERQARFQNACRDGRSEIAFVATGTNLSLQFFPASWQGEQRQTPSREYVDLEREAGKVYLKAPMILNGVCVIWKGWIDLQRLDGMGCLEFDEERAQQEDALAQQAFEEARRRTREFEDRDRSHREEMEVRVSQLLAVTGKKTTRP
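System: Cerulean-labeled Runt domain protein | Quantity: 100 nM of each labeled protein | Schedule: 1 h compound exposure, room temperature | Detection: Fluorescence energy transfer, 422 nm excitation, 530/480 nm emission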
RanGTP-Impb inh: inhibitors of RanGTP-importin-beta interaction, primary screen, biochemical, FRET, CFP-Ran, YFP-importin-beta, homogeneous | AID 2216, 2009 | inhibition, % (concentration not given with the values) | cell-free CFP-Ran/YFP-importin-beta FRET ratio | Ran GTPase (GTP-bound) - importin-beta complex | 1.1% of 300,000 active;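 active = more than half of the replicate wells show a fall in the fluorescence ratio signal beyond about 16%, limit read from the data, passing the limit was not always enough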;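 note: 0% = DMSO wells and 100% = Ran loaded with GDP instead of GTP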
Wee1 degr inh: Wee1 degradation inhibitors, primary screen, cell-based, HeLa, Wee1K328M-luciferase, luminescence; HeLa Luc-Wee1K328M stability; 100% = proteasome inhibitor MG132 effect; 1.2% of 220,000 active; reporter increase, % at 5 µM; Wee1-like protein kinase (Homo sapiens), P30291;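 active = activation above the mean of all tested compounds plus 3 SD, set per screening run, cut at about 8.8% in these data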;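 note: cells exposed to compound for 20 h before luminescence read; 0% = DMSO alone and 100% = MG132 at 30 µM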
PHOSPHO1 block: PubChem AID 1565; Phosphoethanolamine/phosphocholine phosphatase (Homo sapiens), Q8TCT1; recombinant PHOSPHO1, absorbance phosphatase assay; inhibition, % at 13.3 µM; 1.1% of 290,000 active; in the data active = inhibition above about 60%
Runt-SMMHC FRET: inhibitors of RUNX1 Runt–CBFb-SMMHC binding, primary screen, biochemical, FRET, Cerulean-Runt, Venus-CBFb-SMMHC, uHTS; inhibition, % at 20 µM; 0.74% of 220,000 active; AID 1434, 2008; Cerulean-Runt/Venus-CBFb-SMMHC FRET ratio 530/480, 1 h;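 active = mean inhibition across duplicate retests at 20 µM reaching about 50%, limit read from the data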;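 note: 0% = DMSO wells and 100% = wells with excess untagged CBFb-SMMHC; inhibitors lower the FRET ratio by blocking Runt binding to CBFb-SMMHC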
HMGR II inh: inhibitors of E. faecalis class II HMGR, primary screen, biochemical, Enterococcus faecalis; purified E. faecalis HMGR, NADPH absorbance 340 nm kinetic; AID 1066, 2008; inhibition, % at 10 µM; 0.41% of 190,000 active; HMG-CoA reductase (Enterococcus faecalis, mvaE);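 active = inhibition above a set limit, the median over all tested compounds plus 3 SD, cut at about 9.5% in these data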;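 note: enzyme runs in reverse so mevalonate oxidation gives rising NADPH absorbance; 0% = complete reaction with DMSO and 100% = background rate lacking mevalonate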
* hit, by the source's call.

For Fc1ccc(-c2csc3[n+]2CCS3)cc1 the results were Runt-CBFb FRET -1, RanGTP-Impb inh 1, Wee1 degr inh -1, PHOSPHO1 block -8, Runt-SMMHC FRET 5 and HMGR II inh 17*.
O=C(N/N=C/c1ccc[nH]1)c1ccccc1O was read as Runt-CBFb FRET -4, RanGTP-Impb inh 3, Wee1 degr inh 3, PHOSPHO1 block 24, Runt-SMMHC FRET -6 and HMGR II inh 10*.
CCOC(=O)c1sc(NC(=O)CSc2nc(C)cc(C)c2C#N)c(C#N)c1C was read as RanGTP-Impb inh 4, Wee1 degr inh 3, PHOSPHO1 block 16, Runt-SMMHC FRET 1 and HMGR II inh -8.
O=c1[nH]c(CSc2nnnn2-c2ccc(Cl)cc2)nc2ccccc12 was read as Runt-CBFb FRET -1, RanGTP-Impb inh 6, Wee1 degr inh 1, PHOSPHO1 block 20, Runt-SMMHC FRET -5 and HMGR II inh -1.
For CSCC[C@H](NS(=O)(=O)c1ccc(C)cc1)C(=O)N1CCC(C(=O)N[C@H](C(=O)O)c2ccccc2)CC1 the results were RanGTP-Impb inh inconclusive and PHOSPHO1 block 19.
`CCOc1ccc(-c2[nH]ncc2Oc2ccccc2OCC)c(O)c1` gave Runt-CBFb FRET -1, RanGTP-Impb inh 2, Wee1 degr inh -1, PHOSPHO1 block -16, Runt-SMMHC FRET -2 and HMGR II inh 24*.
N#C/C(=C\c1cccs1)C(=O)Nc1ccccn1 was read as Runt-CBFb FRET -4, RanGTP-Impb inh 26*, Wee1 degr inh 1, PHOSPHO1 block -2 and Runt-SMMHC FRET -18.
`COc1cc(NC(=O)CN2CCN(CC(=O)Nc3ccccc3OC)CC2)cc(OC)c1` gave RanGTP-Impb inh 0 and PHOSPHO1 block 24.
For CCc1c(C)c(C#N)c2nc3ccccc3n2c1NCCN(C)C the results were Runt-CBFb FRET 16, RanGTP-Impb inh inconclusive, Wee1 degr inh 0, PHOSPHO1 block 10, Runt-SMMHC FRET 26 and HMGR II inh -1.
For O=C(CSc1nnc(-c2cnccn2)n1Cc1ccco1)c1ccccc1 the results were Runt-CBFb FRET 5, RanGTP-Impb inh -2, Wee1 degr inh 0, PHOSPHO1 block 90*, Runt-SMMHC FRET 1 and HMGR II inh 2.
`O=C(Nc1nnc(C23CC4CC(CC(C4)C2)C3)s1)c1ccco1` gave Runt-CBFb FRET 2, RanGTP-Impb inh -4, Wee1 degr inh 9.4*, PHOSPHO1 block -10, Runt-SMMHC FRET -2 and HMGR II inh 2.
Screening CC(=O)c1cc2c(s1)-c1cc(F)ccc1OC2 returned Runt-CBFb FRET -54, RanGTP-Impb inh -39, Wee1 degr inh 0, PHOSPHO1 block 8 and Runt-SMMHC FRET 88*.
Screening O=C1c2ccccc2C(=O)N1Cc1nc2ccccc2c(=O)n1CCCn1ccnc1 returned Runt-CBFb FRET 0, Wee1 degr inh 1, PHOSPHO1 block 9, Runt-SMMHC FRET -2 and HMGR II inh -3.
Screening COC(C(=O)Nc1ccnn1C1CCN(Cc2ccc(CO)o2)CC1)c1ccccc1 (centres undefined) returned RanGTP-Impb inh 2 and PHOSPHO1 block 21.
CC1=CC(C)(C)N(C(=O)CNC2CCCCC2)c2cc(C)ccc21 was read as Runt-CBFb FRET -1, RanGTP-Impb inh 0, Wee1 degr inh -2, PHOSPHO1 block 26, Runt-SMMHC FRET 2 and HMGR II inh -5.
Screening CCc1nnc2c3cnn(-c4ccccc4)c3ncn12 returned Runt-CBFb FRET 1, RanGTP-Impb inh 3, Wee1 degr inh -2, PHOSPHO1 block -6, Runt-SMMHC FRET -3 and HMGR II inh 0.
Screening Cc1ccc(Nc2n[nH]c(C)c2[N+](=O)[O-])cc1 returned Runt-CBFb FRET 0, RanGTP-Impb inh 4, Wee1 degr inh 1, PHOSPHO1 block -3, Runt-SMMHC FRET 1 and HMGR II inh 0.
`Cc1ccc(OCC(=O)NCCc2nc3ccccc3[nH]2)c(C)c1` gave Runt-CBFb FRET 0, RanGTP-Impb inh inconclusive, Wee1 degr inh 2, PHOSPHO1 block 61*, Runt-SMMHC FRET 0 and HMGR II inh -1.
COc1ccc(CN(CC(=O)NCC2CCCO2)C(=O)CNS(=O)(=O)c2ccccc2)cc1 (centres undefined) was read as RanGTP-Impb inh -6 and PHOSPHO1 block 35.
Screening CCC(=O)c1ccc(N2CCN(C(=O)c3cccs3)CC2)c(F)c1 returned RanGTP-Impb inh 0.
Screening O=C(NCCNCCO)C1(C(F)(F)F)C/C(=C\CCO)CCCO1 (centres undefined) returned RanGTP-Impb inh -9.
Cc1ccc2c(C)cc(=S)[nH]c2c1 was read as Runt-CBFb FRET 3, RanGTP-Impb inh -1, Wee1 degr inh 1, PHOSPHO1 block -76, Runt-SMMHC FRET 5 and HMGR II inh -6.
Screening COc1ccc(/C=C(\NC(=O)c2ccccc2)C(=O)N/N=C/c2ccncc2)cc1 returned Runt-CBFb FRET -1, RanGTP-Impb inh 1, Wee1 degr inh -5, PHOSPHO1 block 65*, Runt-SMMHC FRET 0 and HMGR II inh -3.
`COc1ccc2cc(C3C(C#N)=C(N)OC(C)=C3C(C)=O)c(Cl)nc2c1` (centres undefined) gave Runt-CBFb FRET 0, RanGTP-Impb inh -2, Wee1 degr inh 9.0*, PHOSPHO1 block 40, Runt-SMMHC FRET -2 and HMGR II inh -7.
COc1ccc(NC(=O)CN2C(=O)NC(c3ccccc3)(c3ccccc3)C2=O)cc1OC was read as RanGTP-Impb inh 31* and PHOSPHO1 block 32.
Screening CC(=O)NCc1ccc(-c2nc3ccccc3s2)cc1 returned Runt-CBFb FRET 2, RanGTP-Impb inh -1, Wee1 degr inh 5, PHOSPHO1 block 43, Runt-SMMHC FRET -3 and HMGR II inh 4.
Screening CS(=O)(=O)N1CCN(c2ccc(NC(=O)c3cccnc3Cl)cc2)CC1 returned Runt-CBFb FRET 3, RanGTP-Impb inh 4, Wee1 degr inh -1, PHOSPHO1 block 100*, Runt-SMMHC FRET -10 and HMGR II inh 1.
For Cc1cc(C)nc(/N=c2/ssnc2Cl)c1 the results were Runt-CBFb FRET 15, RanGTP-Impb inh -5, Wee1 degr inh -1, PHOSPHO1 block 45, Runt-SMMHC FRET 26 and HMGR II inh 12*.
`O=C(CSC1=Nc2ccccc2C2CC=NN12)Nc1ccc2c(c1)OCO2` (centres undefined) gave Runt-CBFb FRET 1, Wee1 degr inh -2, PHOSPHO1 block 1, Runt-SMMHC FRET 1 and HMGR II inh -2.
Screening COCCNC(=O)c1c(N)n(CCC2=CCCCC2)c2nc3ccccc3nc12 returned Runt-CBFb FRET 38, RanGTP-Impb inh 68*, Wee1 degr inh 0, PHOSPHO1 block 24, Runt-SMMHC FRET 58* and HMGR II inh -10.

Bioassay records as filed in PubChem.
